According to ChEMBL document CHEMBL4257478, “Design, synthesis and evaluation of (R)-3-(7-(methyl(7H-pyrrolo[2,3-d]pyrimidin-4-yl)amino)-5-azaspiro[2.4]heptan-5-yl)-3-oxopropanenitrile as a JAK1-selective inhibitor” (Medchemcomm, 2018):
pIC50: −log10 of the molar value.

What was measured:
[1] = biological target: Tyrosine-protein kinase JAK1 (Homo sapiens, UniProt P23458); test: Inhibition of human JAK1 using GEEPLYWSFPAKKK as substrate after 40 mins in presence of [gamma-33P-ATP] by scintillation counting method
Sequence of Tyrosine-protein kinase JAK1 (P23458 whole entry): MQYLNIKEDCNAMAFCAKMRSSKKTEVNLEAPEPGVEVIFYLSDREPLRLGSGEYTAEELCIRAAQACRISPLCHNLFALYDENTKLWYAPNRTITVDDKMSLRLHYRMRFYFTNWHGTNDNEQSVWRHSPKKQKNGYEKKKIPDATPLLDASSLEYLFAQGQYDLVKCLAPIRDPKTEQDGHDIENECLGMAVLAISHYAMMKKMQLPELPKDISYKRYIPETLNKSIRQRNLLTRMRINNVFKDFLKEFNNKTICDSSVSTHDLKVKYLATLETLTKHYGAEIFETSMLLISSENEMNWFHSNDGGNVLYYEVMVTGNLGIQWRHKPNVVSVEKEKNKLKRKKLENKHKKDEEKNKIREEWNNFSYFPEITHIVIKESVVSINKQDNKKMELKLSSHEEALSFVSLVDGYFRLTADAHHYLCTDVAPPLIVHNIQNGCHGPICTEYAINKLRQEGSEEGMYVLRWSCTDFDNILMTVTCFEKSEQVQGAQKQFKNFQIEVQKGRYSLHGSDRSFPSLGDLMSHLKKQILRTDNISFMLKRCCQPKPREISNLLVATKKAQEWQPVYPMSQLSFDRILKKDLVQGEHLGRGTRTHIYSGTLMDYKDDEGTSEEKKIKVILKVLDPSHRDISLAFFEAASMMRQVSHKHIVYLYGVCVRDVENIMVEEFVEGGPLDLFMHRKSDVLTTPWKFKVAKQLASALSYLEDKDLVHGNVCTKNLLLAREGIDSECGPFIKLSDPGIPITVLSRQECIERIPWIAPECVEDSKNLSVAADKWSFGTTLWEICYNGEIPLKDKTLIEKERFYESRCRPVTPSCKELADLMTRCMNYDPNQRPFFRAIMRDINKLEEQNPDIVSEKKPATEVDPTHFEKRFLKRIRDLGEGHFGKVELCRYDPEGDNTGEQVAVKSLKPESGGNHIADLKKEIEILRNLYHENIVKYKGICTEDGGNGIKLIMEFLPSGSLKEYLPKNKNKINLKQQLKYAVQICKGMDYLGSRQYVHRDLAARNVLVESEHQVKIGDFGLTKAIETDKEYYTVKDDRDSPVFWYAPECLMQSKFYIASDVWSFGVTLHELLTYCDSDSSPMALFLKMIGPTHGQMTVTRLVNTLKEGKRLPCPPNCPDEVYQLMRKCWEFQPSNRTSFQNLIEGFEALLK

[2] = biological target: T1, Tyrosine-protein kinase JAK2 (Homo sapiens, UniProt O60674); test: Inhibition of human JAK2 using KTFCGTPEYLAPEVRREPRILSEEEQEMFRDFDYIADWC as substrate after 40 mins in presence of [gamma-33P-ATP] by scintillation counting method
T1 sequence (O60674 whole entry): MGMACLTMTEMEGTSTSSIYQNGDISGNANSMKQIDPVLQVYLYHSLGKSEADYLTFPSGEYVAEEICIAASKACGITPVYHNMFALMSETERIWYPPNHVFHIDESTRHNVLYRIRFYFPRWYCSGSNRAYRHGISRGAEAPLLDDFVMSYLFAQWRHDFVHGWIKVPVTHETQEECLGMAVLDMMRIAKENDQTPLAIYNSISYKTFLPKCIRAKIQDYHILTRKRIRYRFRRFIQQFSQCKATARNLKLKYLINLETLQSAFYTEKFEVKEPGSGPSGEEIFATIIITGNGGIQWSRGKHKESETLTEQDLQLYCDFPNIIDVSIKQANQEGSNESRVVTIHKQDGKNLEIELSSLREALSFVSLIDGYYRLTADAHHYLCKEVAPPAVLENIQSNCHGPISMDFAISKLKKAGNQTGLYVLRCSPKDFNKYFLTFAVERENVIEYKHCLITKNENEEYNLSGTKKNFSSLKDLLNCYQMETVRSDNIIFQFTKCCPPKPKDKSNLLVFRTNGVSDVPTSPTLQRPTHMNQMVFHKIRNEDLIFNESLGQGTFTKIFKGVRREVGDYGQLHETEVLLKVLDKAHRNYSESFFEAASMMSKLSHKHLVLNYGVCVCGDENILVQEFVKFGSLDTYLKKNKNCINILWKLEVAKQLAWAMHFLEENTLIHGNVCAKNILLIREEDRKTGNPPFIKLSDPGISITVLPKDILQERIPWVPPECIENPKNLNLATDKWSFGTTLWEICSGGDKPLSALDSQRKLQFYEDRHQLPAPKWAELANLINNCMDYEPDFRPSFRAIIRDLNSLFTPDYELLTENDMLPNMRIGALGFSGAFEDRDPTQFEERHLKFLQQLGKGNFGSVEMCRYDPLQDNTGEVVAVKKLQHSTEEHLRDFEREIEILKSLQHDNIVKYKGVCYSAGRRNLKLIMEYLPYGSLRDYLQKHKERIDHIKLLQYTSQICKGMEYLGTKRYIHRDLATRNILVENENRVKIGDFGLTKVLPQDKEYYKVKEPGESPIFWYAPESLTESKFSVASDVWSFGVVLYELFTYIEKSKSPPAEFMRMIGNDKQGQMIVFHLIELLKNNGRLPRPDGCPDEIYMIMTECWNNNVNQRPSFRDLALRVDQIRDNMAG

[3] = Tmax in Sprague-Dawley rat at 10 mg/kg, po after 0.25 to 24 hrs by LC-MS/MS method; format: ADME, organism-based; settings: in vivo
Method in brief: (§1)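 Male Sprague Dawley rats, 7–8 weeks old, n=4, fasted 16 h. Free base given at 10 mg/kg po as a corn oil suspension (5 mL/kg); a 5 mg/kg iv arm used 10% ethanol/90% PEG400. Plasma sampled 0.25–24 h, acetonitrile-precipitated with internal standard, and measured by LC-MS/MS. Parameters derived by non-compartmental analysis.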

[4] = biological target: T1, Tyrosine-protein kinase JAK2; test: Inhibition of human JAK2 at 10 uM using KTFCGTPEYLAPEVRREPRILSEEEQEMFRDFDYIADWC as substrate after 40 mins in presence of [gamma-33P-ATP] by scintillation counting method relative to control
[5] = MRT in Sprague-Dawley rat at 10 mg/kg, po after 0.25 to 24 hrs by LC-MS/MS method; format: ADME, organism-based; settings: in vivo
Method in brief: (§2)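 Male Sprague Dawley rats, 7-8 weeks old, n=4 per group. IV dose 5 mg/kg free base in 10% ethanol/90% PEG400; oral dose 10 mg/kg as corn oil suspension after 16 h fast. Blood taken 0.08-24 h (IV) or 0.25-24 h (PO). Plasma diluted in acetonitrile with internal standard, analysed by LC-MS/MS, parameters by non-compartmental analysis.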

Rattus norvegicus [6] = test: Antiarthritic activity in adjuvant-induced SPF LEW/SsNSlc rat arthritis model assessed as paw thickness at 20 mg/kg, po qd measured on day 14; format: functional
Method in brief: (§3)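 Lewis rats were 10 weeks old after 2 weeks acclimation. Immunized s.c. at the tail base with 0.1 mL complete Freund's adjuvant containing 10 mg/mL heat-killed mycobacterium. From day 12 post-immunization (day 1), n=10 per group, oral dosing once daily for 14 days, vehicle corn oil. Clinical score and hind paw measured twice weekly.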

[7] = biological target: Voltage-gated inwardly rectifying potassium channel KCNH2 (Homo sapiens, UniProt Q12809); test: Inhibition of human ERG expressed in HEK293 cells after 5 mins by automated planar patch clamp method; format: cell-based
Sequence of Voltage-gated inwardly rectifying potassium channel KCNH2 (Q12809 whole entry): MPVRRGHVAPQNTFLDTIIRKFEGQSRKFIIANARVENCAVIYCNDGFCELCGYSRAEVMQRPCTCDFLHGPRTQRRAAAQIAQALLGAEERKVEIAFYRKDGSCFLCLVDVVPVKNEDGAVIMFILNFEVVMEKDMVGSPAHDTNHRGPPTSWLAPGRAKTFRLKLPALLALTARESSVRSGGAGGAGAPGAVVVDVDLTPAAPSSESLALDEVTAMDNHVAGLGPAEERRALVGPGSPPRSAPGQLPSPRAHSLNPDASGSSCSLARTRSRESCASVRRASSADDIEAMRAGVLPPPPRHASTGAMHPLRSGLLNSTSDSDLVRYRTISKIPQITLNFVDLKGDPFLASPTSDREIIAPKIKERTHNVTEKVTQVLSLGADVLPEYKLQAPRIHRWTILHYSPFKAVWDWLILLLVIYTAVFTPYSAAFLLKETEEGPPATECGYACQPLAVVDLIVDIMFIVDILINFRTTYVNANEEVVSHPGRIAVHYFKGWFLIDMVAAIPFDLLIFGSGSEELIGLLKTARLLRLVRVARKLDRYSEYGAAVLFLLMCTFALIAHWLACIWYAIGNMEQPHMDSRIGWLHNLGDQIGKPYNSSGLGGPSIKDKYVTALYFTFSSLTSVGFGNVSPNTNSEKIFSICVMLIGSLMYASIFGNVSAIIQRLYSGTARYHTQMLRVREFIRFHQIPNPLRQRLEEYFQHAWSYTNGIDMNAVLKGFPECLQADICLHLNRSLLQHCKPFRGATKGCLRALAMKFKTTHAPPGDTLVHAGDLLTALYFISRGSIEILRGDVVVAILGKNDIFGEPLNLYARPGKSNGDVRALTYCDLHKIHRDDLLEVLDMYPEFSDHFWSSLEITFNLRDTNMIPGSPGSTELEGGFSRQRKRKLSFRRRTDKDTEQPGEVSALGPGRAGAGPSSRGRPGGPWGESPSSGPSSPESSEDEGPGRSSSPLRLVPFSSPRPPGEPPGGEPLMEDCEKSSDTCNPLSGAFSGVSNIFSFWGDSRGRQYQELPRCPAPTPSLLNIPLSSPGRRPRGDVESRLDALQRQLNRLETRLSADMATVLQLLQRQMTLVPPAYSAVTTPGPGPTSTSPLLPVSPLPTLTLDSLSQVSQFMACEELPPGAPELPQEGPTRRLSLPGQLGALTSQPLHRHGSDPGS

[8] = Cmax in Sprague-Dawley rat at 10 mg/kg, po after 0.25 to 24 hrs by LC-MS/MS method; format: ADME, organism-based; set-up: dose 10 mg/kg, route oral; settings: in vivo; method in brief: as §2
[9] = Half life in Sprague-Dawley rat at 10 mg/kg, po after 0.25 to 24 hrs by LC-MS/MS method; format: ADME, organism-based; settings: in vivo; method in brief: as §2
Rattus norvegicus [10] = test: AUC (0 to infinity) in Sprague-Dawley rat at 10 mg/kg, po after 0.25 to 24 hrs by LC-MS/MS method; format: ADME, organism-based; set-up: dose 10 mg/kg, route oral, time infinity; settings: in vivo; method in brief: as §2
[11] = MRT in Sprague-Dawley rat at 5 mg/kg, iv after 0.08 to 24 hrs by LC-MS/MS method; format: ADME, organism-based; settings: in vivo; method in brief: as §2
Rattus norvegicus [12] = test: AUC (0 to infinity) in Sprague-Dawley rat at 5 mg/kg, iv after 0.08 to 24 hrs by LC-MS/MS method; format: ADME, organism-based; set-up: dose 5 mg/kg, time infinity, route intravenous; settings: in vivo; method in brief: as §2
[13] = Oral bioavailability in Sprague-Dawley rat at 10 mg/kg after 0.25 to 24 hrs by LC-MS/MS method; format: ADME, organism-based; settings: in vivo; method in brief: as §1
Rattus norvegicus [14] = test: Antiarthritic activity in adjuvant-induced SPF LEW/SsNSlc rat arthritis model assessed as paw thickness at 10 mg/kg, po qd measured on day 14; format: functional; method in brief: as §3
Rattus norvegicus [15] = test: Antiarthritic activity in adjuvant-induced SPF LEW/SsNSlc rat arthritis model assessed as paw thickness at 5 mg/kg, po qd measured on 14 days; format: functional; method in brief: as §3

| Compound | pIC50 [1] | pIC50 [2] | Tmax [3] | inhibition at 10 µM [4] | MRT [5] | Activity (Rattus norvegicus [6]) | pIC50 [7] | Cmax [8] | half-life [9] | AUC (Rattus norvegicus [10]) | MRT [11] | AUC (Rattus norvegicus [12]) | bioavailability [13] | Activity (Rattus norvegicus [14]) | Activity (Rattus norvegicus [15]) |
| --- | --- | --- | --- | --- | --- | --- | --- | --- | --- | --- | --- | --- | --- | --- | --- |
| CCS(=O)(=O)N1C[C@H](N(C)c2ncnc3[nH]ccc23)C2(CC2)C1 | 8.14 | 6.74 |  |  |  |  |  |  |  |  |  |  |  |  |  |
| CN(c1ncnc2[nH]ccc12)[C@H]1CN(C(=O)CC#N)CC12CC2 |  |  | 0.3 h | 90% | 3.1 h | 10.2 mm | 3.92 | 1000 ng/mL | 2.1 h | 2100 ng·h/mL | 1.1 h | 920 ng·h/mL | 110% | 10.21 mm | 10.33 mm |
